MrgX1 agonist = agonists of human MrgX1 receptor, primary screen, HEK293 cells, Fluo-4 calcium flux; hit rate 0.44% among 310,000; B-score at 10 µM; Fluo-4 calcium fluorescence, agonist mode; hits give high values; Mas-related G-protein coupled receptor member X1 (Homo sapiens), Q96LB2;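 active means calcium response B-score plate-corrected fluorescence ratio at least 3 library SD, with starting fluorescence B-score inside 5 SD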
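Assay system: MrgX1-expressing HEK293 cells / Amount: fifteen thousand cells per well / Doses: test compound in the initial addition of three / Timing: cells plated overnight, dye loaded 0.5 h 37 °C, 0.5 h room temperature / Technique: kinetic calcium dye fluorescence, Fluo-4 NW / Control set: positive and negative controls per plate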
RGS4 block = RGS4 inhibitors, primary screen, cell-based, HEK293 M3R inducible RGS4, calcium flux; Regulator of G-protein signaling 4 (Homo sapiens), P49798; Fluo-4 calcium flux; hits give high values; triggered by carbachol at its EC20; B-score at 10 µM; hit rate 0.45% among 310,000; AID 463165, 2010;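 active means B-score, a plate-corrected calcium signal, over three deviations above library mean, with baseline fluorescence within five deviations of library mean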;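 further: RGS4 expression induced by doxycycline in cells with stable M3 receptor; B-score is computed from the integrated fluorescence ratio over baseline after carbachol; higher B-score means a larger calcium signal and so more RGS4 inhibition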
Target sequence (P49798 whole entry, looked up): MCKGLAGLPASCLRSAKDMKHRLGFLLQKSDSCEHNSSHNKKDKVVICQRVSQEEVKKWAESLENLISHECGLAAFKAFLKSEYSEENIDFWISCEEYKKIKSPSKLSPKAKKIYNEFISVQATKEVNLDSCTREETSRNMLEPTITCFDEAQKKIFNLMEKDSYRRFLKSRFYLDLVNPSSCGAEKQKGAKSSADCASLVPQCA
RGS4 pot = RGS4 potentiators or activators, primary screen, cell-based, HEK293 M3R inducible RGS4, calcium flux; carbachol calcium flux Fluo4; hits give low values; B-score at 10 µM; hit rate 0.92% among 310,000; AID 463111, 2010;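 active means B-score of the integrated calcium signal more than 4 SD below the library mean, with starting fluorescence not abnormally high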;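 further: negative B-score means reduced calcium response which marks RGS4 activation or potentiation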
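System – HEK293 FlpIn-TREx cells, stable M3R, doxycycline-inducible RGS4 · Reagent – ECmax carbachol challenge · Times – compound preincubation 20 min at room temperature before agonist · Technique – Fluo4 fluorescence kinetic imaging of calcium · Measure – B score of integrated Fluo4 ratio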
MrgX1 allo act = positive allosteric modulators of MrgX1, primary screen, HEK293 cells, Fluo-4 calcium flux | Mas-related G-protein coupled receptor member X1 (Homo sapiens), Q96LB2 | FDSS; hits give high values | B-score at 10 µM | hit rate 0.63% among 310,000 | AID 588675, 2011;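 active means plate-corrected calcium response at least 3 library SD above typical, normal starting fluorescence, not activating the receptor alone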;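 further: compound read alongside a low EC10 to EC30 dose of BAM8-22 agonist; peak minus trough fluorescence over baseline measured at the second addition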
MrgX1 antagonist = antagonists of human MrgX1 receptor, primary screen, HEK293 cells, Fluo-4 calcium flux; Mas-related G-protein coupled receptor member X1 (Homo sapiens), Q96LB2; BAM8-22 antagonism; hits give low values; B-score at 10 µM; hit rate 1.3% among 310,000;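 active means calcium-response B-score plate-corrected more than 3 library SD below zero, starting fluorescence within 5 deviations, no agonist response on first addition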;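 further: peak minus trough fluorescence over baseline after final BAM8-22 challenge near maximal dose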
* hit, by the source's call; i = inactive; . = no result shown. An excerpt weighted towards active compounds, which were near 3.5% of everything screened.

SMILES	MrgX1 agonist	RGS4 block	RGS4 pot	MrgX1 allo act	MrgX1 antagonist
Cc1ccc(S(=O)(=O)NCC(=O)OCC(=O)c2ccc(Cl)s2)cc1	i	i	i	i	i
Cn1cc(Cl)c(C(=O)NC2CCCCCC2)n1	i	i	i	i	i
Cc1ccc(S(=O)(=O)NNC(=O)c2cccc(O)c2)cc1	i	i	i	i	-6.5*
COc1cccc(-c2nn(-c3ccccc3)cc2C(=O)Nc2nccs2)c1	i	i	i	i	i
CC(=O)OCC1=C(C(=O)O)N2C(=O)C(NC(=O)C(C)Cn3nc(C)c(Cl)c3C)C2SC1 (configuration not stated)	i	i	-7.1*	i	i
CCc1noc(C)c1C(=O)N1CCCC(CCC(=O)NCc2ccc(F)c(F)c2)C1 (configuration not stated)	i	i	i	i	i
CCN1C(=S)SC(=O)C1=C1C=C(C)N(CCO)C(C)=C1	38*	i	i	i	i
CC1CCN(C(=O)c2ccc3c(c2NCCO)C(=O)c2ccccc2C3=O)CC1	i	i	i	9.9*	i
O=C(Nc1c(-c2ccccc2)nc2ccccn12)c1cccc(F)c1	i	i	i	i	i
O=C(O)c1ccc(Cl)c(S(=O)(=O)N2CCCC2)c1	i	i	i	i	i
Cc1cc2n(c1)CCn1c(C)ccc1-2	i	i	i	i	-4.6*
COC(=O)C1CC(c2c(OC)cc(OC)cc2OC)=NO1 (configuration not stated)	i	i	i	i	i
COc1ccccc1NC(=O)c1csc2c1CCCC2	i	i	i	i	i
CCOc1cc(/C=C2\N=C(SC(C)C(N)=O)N(c3ccc(OC(F)F)cc3)C2=O)ccc1O (configuration not stated)	i	i	i	11*	i
COc1ccc(CN(CC(=O)NCc2ccc(F)cc2)C(=O)CCC(=O)Nc2nccs2)cc1	i	i	i	i	i
C/C(=N\NC(=O)Cn1nc(C)c([N+](=O)[O-])c1C)c1ccco1	i	i	i	i	-5.9*
CC(=O)NC12CC3CC(C1)CC(C(=O)N1CCN(S(=O)(=O)c4cccc(C(F)(F)F)c4)CC1)(C3)C2	i	i	i	i	i
N=c1n(Cc2ccccc2)c2ccccc2n1CC(O)COc1ccc(Cl)cc1Cl (configuration not stated)	.	i	-9*	.	.
C#CCOCCOCCOCCNc1nc(N2CCN(C(=O)CCCCCCCCCCNC(=O)[C@H](CCCN=C(N)N)n3cc(C[C@@H](C)CC)nn3)CC2)nc(N2CCN(C(=O)CCCCCCCCCCNC(=O)[C@@H]([C@H](C)CC)n3cc(CCCCCN)nn3)CC2)n1	51*	.	.	i	i
Cc1ccc(NC(=O)Cn2c(=S)[nH]c3ccccc32)cc1	i	i	i	i	i
COc1c(CC=C(C)C)c(O)cc2oc(=O)c3c4ccc(O)cc4oc3c12	i	i	i	i	-11*
COc1ccc(/C=N/NC(=O)c2ccc3nc[nH]c3c2)cc1	i	i	i	i	i
COc1ccc(CSC(=N)N)cc1[N+](=O)[O-]	39*	i	i	i	i
CCN(CC)CCN(C(=O)c1ccc2c(c1)CCCC2)c1nc2c(C)cccc2s1	i	i	i	i	i
CN(CC(=O)Nc1cccc(F)c1)C(=O)COc1cccc2c1OC(C)(C)C2	i	i	i	i	i
COc1ccc(-c2nn(-c3ccccc3)cc2/C=N/NC(=O)c2ccc(Br)o2)cc1	i	i	-8.1*	i	i
CCOC(=O)c1c(N2C(=O)Nc3cc(Cl)c(Cl)cc3N2O)sc2c1CCCCC2	50*	.	.	i	i
C[C@@H]1[C@H](O)C[C@@]23COC(=O)C2=CCC[C@@H]3[C@@]1(C)CC/C(=C/CO)CO	i	.	.	i	i

Compound activity as filed in PubChem.
